Broadly, the IC50 is the concentration that gives 50% inhibition. For orientation: AUC(0-t) means the area under the concentration-time curve up to a stated or last time point. Lower therefore signals low exposure. By fraction unbound is commonly meant the share of the substance not bound to proteins or other matrix. The low end stands for extensive binding, the high end for weak binding. One may read the bioavailability as the share of a dose that reaches the circulation, judged against a reference dose that is usually intravenous. A higher bioavailability goes with much systemic uptake.

Bounds are passed on as bounds.

We go through 1 compound from ChEMBL document CHEMBL4382258, “Design and Optimization of Sulfone Pyrrolidine Sulfonamide Antagonists of Transient Receptor Potential Vanilloid-4 with in Vivo Activity in a Pulmonary Edema Model” (J Med Chem, 2018).

In series [1] the test system is Rattus norvegicus. In words: Reversal of heart failure-induced pulmonary edema in Sprague-Dawley rat assessed as inhibition of GSK1016790A-induced increase in lung wet weight to body weight ratio at 0.02 to 0.21 ug/kg, iv bolus loading dose followed by 0.3 to 2.3 ug/kg/min, iv continuous infusion dose for 60 mins prior to agonist administration. The series is classed as functional, organism-based. In short, it runs like this:
(§1)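 Rats given vehicle or antagonist by i.v. infusion, then agonist GSK1016790A i.v. at 10 µg/kg/min for 10 min (100 µg/kg total). Edema scored as wet lung weight/body weight ratio against naïve animals; inhibition computed from the agonist response; mean ± SEM.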

Series [2] in a line: Plasma concentration in Sprague-Dawley rat heart failure-induced pulmonary edema model at 0.21 ug/kg, iv bolus loading dose followed by 2.3 ug/kg/min, iv continuous infusion dose for 60 mins. In kind it is ADME, organism-based.
In a further series the target is T1, TRPC3/TRPC6 (Homo sapiens, UniProt Q13507+Q9Y210).
T1 sequence (Q9Y210 whole entry): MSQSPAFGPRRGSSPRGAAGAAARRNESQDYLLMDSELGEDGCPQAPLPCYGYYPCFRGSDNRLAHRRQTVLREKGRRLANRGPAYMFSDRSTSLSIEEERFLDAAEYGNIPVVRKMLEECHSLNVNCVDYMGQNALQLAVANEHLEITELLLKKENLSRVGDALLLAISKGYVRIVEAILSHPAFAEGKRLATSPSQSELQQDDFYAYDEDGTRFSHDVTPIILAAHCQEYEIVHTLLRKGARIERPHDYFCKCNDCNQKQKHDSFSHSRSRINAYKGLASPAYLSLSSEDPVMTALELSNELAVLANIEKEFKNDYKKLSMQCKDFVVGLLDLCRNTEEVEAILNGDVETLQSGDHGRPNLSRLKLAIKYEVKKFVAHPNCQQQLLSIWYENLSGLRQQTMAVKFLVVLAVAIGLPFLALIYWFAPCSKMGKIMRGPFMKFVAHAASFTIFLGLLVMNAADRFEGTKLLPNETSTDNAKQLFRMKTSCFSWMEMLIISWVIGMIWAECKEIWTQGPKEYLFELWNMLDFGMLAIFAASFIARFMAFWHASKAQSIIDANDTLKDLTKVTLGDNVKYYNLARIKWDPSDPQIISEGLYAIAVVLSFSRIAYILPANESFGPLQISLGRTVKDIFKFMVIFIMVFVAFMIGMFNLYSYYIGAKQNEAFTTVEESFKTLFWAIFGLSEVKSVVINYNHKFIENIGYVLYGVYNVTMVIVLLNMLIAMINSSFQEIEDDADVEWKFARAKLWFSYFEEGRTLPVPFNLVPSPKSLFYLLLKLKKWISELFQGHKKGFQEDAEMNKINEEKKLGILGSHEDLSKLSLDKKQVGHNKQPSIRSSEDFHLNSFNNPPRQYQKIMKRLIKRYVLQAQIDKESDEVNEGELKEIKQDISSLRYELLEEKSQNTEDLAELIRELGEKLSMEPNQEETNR
T1 sequence (Q13507 whole entry): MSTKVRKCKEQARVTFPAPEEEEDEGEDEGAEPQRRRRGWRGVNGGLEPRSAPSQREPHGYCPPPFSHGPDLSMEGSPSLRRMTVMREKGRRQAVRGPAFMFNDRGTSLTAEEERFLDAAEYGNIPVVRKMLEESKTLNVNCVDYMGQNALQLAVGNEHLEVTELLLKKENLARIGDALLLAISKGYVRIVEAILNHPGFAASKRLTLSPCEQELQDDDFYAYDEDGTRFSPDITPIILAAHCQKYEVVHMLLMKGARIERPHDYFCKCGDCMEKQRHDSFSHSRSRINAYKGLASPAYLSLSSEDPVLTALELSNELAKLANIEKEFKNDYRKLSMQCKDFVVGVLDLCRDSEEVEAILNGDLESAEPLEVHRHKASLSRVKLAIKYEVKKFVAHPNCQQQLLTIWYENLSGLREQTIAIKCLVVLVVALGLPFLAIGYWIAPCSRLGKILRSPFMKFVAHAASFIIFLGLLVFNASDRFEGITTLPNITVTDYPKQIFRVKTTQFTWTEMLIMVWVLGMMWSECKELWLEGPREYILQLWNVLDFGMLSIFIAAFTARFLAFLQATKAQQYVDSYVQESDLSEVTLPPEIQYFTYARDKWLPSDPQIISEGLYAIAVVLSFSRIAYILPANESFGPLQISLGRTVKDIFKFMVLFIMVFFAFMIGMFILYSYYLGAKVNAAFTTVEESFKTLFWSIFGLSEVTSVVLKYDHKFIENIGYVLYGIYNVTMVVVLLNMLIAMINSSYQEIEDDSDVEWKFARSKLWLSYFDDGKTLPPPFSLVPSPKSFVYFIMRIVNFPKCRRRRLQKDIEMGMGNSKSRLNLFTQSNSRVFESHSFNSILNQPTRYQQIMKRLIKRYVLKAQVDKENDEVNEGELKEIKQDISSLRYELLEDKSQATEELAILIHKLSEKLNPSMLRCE
In words: Antagonist activity at TRPC3/TRPC6 (unknown origin). In kind it is protein-complex assay.

The nature of series [3]: AUC (0 to t) in rat at 98 mg/kg, po. Particulars: in vivo; call rule not given here. In kind it is ADME, organism-based.
Series [4] concerns Rattus norvegicus. In words: Reversal of heart failure-induced pulmonary edema in Sprague-Dawley rat assessed as inhibition of GSK1016790A-induced increase in lung wet weight to body weight ratio at 0.21 ug/kg, iv bolus loading dose followed by 2.3 ug/kg/min, iv continuous infusion dose for 60 mins prior to agonist administration relative to control. In kind it is functional. The method, boiled down:
as §1

Series [5] in a line: Dose normalized AUC (0 to t) in rat at 2.4 mg/kg, po. Particulars: in vivo. The series is classed as ADME, organism-based.
Series [6] concerns the target Transient receptor potential cation channel subfamily V member 1 (Homo sapiens, UniProt Q8NER1). Put plainly: Antagonist activity at TRPV1 (unknown origin).
In series [7] the target is Transient receptor potential cation channel subfamily V member 4 (Rattus norvegicus, UniProt Q9ERZ8). In words: Antagonist activity at rat TRPV4 expressed in BHK/AC9 cells assessed as inhibition of GSK634775-induced […] pre-incubated for 10 mins followed by agonist addition by Fluo-4-AM dye-based FLIPR assay. The series is classed as cell-based.
Transient receptor potential cation channel subfamily V member 4, sequence (Q9ERZ8 whole entry): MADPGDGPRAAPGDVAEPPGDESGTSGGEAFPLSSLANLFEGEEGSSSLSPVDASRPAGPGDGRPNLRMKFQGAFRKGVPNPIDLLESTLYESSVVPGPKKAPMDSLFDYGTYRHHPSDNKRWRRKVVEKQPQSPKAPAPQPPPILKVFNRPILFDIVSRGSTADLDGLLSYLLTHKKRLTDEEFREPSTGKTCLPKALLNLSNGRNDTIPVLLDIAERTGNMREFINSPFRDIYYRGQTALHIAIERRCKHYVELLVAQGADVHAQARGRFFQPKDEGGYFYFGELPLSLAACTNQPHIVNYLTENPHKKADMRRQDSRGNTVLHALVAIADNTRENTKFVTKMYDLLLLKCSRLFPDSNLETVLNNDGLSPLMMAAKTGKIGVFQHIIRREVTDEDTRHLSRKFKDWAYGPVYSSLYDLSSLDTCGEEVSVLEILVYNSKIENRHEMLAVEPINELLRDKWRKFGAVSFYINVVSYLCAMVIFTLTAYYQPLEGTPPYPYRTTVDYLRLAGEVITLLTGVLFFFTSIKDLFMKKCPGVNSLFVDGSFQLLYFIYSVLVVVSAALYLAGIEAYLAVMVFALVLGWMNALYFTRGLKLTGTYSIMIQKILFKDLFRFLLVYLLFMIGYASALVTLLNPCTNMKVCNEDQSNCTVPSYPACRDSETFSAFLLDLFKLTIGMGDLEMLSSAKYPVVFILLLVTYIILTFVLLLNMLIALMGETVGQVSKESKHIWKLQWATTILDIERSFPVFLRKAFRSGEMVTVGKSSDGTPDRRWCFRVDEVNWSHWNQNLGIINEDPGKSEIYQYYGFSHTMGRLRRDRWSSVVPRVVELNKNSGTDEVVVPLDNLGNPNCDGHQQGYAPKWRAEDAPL
The nature of series [8]: AUC (0 to t) in rat at 2.4 mg/kg, po. The series is classed as ADME, organism-based. As to conditions: in vivo.
In the next series the target is Cytochrome P450 3A4 (Homo sapiens, UniProt P08684). In words: Time dependent inhibition of CYP3A4 (unknown origin) up to 100 uM preincubated up to 15 mins followed by 7-benzyloxy-trifluoromethylcoumarin substrate and NADPH addition by fluorescence assay. In kind it is ADME.
Cytochrome P450 3A4, sequence (P08684 whole entry, the tested form may be a part): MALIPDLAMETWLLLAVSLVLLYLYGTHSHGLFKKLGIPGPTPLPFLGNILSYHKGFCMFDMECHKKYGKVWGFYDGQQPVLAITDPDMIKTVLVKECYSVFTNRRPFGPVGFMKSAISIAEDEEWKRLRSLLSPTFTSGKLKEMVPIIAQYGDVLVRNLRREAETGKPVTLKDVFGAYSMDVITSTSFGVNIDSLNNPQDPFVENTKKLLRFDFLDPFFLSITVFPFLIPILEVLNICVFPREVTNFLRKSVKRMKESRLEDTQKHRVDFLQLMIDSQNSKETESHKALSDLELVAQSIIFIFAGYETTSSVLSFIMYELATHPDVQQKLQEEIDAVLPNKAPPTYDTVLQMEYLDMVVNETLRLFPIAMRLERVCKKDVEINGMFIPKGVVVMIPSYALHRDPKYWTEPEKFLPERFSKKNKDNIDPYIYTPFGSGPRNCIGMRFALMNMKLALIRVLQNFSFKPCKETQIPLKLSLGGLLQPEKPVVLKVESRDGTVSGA
The nature of series [9]: Fraction unbound in Sprague-Dawley rat heart failure-induced pulmonary edema model at 0.02 to 0.21 ug/kg, iv bolus loading dose followed by 0.3 to 2.3 ug/kg/min, iv continuous infusion dose for 60 mins. The series is classed as ADME, organism-based. As to conditions: in vivo.
Series [10] can be described thus: Oral bioavailability in Sprague-Dawley rat at 2 mg/kg by LC/MS/MS analysis. As to conditions: in vivo. In kind it is ADME, organism-based.
Series [11] is described as follows: Plasma concentration in Sprague-Dawley rat heart failure-induced pulmonary edema model at 0.07 ug/kg, iv bolus loading dose followed by 0.8 ug/kg/min, iv continuous infusion dose for 60 mins. In kind it is ADME, organism-based. As to conditions: 7e-05 mg/kg.

Transient receptor potential cation channel subfamily V member 1, sequence (Q8NER1 whole entry): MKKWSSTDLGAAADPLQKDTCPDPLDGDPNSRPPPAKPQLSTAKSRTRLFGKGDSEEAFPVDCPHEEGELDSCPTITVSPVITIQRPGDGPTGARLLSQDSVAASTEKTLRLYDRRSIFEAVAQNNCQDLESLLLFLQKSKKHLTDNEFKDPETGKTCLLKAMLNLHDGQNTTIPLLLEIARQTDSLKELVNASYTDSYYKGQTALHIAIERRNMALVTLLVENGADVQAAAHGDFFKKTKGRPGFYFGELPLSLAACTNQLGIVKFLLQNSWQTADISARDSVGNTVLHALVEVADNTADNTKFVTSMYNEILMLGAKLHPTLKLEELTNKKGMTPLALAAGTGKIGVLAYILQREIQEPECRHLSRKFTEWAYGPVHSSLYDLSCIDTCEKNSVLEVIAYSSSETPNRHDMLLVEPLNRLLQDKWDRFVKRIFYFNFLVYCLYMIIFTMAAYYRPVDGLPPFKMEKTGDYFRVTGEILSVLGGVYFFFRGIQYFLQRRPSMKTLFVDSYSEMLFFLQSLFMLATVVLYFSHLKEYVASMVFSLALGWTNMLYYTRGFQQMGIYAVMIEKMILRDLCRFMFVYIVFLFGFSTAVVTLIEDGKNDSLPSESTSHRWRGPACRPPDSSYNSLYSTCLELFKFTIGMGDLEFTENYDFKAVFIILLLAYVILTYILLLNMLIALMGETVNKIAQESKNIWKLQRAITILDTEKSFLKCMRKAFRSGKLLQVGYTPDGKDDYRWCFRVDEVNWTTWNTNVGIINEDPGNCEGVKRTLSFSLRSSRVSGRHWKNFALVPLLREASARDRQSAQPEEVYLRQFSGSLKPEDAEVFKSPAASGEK

Regarding `N#Cc1ccc(S(=O)(=O)N2C[C@H](S(=O)(=O)c3ccc(Cl)cc3)[C@](O)(CO)C2)c(Cl)c1`, the fIC50 in the series on Rattus norvegicus [1] is on record as 0.3 nM. Besides, the IC50 is 33 nM with Rattus norvegicus [1] (Rattus norvegicus, Sprague-Dawley); more than 30000 nM at TRPC3/TRPC6; more than 30000 nM in [6]; 4 nM in [7]. The concentration at 1 h in series [2] amounted to 152 nM; in series [11], 52 nM. Moreover, the AUC(0-t) in series [3] was 40000 ng·h/mL; in series [8], 1100 ng·h/mL. Moreover, the “inhibition (INH)” value in the series on Rattus norvegicus [4] is 99%. The compound also registered an AUCt/dose in series [5] of 0.5 kg·h/L. Further, the TDI entry at Cytochrome P450 3A4 is listed as “Not Active”. In series [9], the fraction unbound at 1 h worked out at 0.042. For the same compound, the bioavailability in series [10] was found to be 100%.
